Our source for the IC50 values is BindingDB's records for doi:10.1016/j.bmcl.2009.08.072 (Glaxosmithkline, 2010).

Assay [1] concerns the target T1, Presenilin-1 (Homo sapiens, UniProt P49768). As to the kind of experiment: Inhibition of gamma-secretase in human SHSY5Y cells expressing human recombinant APP assessed as amyloid beta40 formation by ELISA. Summed up:
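SH-SY5Y cells overexpressing human APP Swedish variant exposed to compound for 48 h; Aβ40 (and Aβ42) in the cell medium quantified by ELISA, either Meso Scale Discovery or AlphaLISA format. Compounds also cross-screened for inhibition of Notch processing.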

Assay [2] concerns the target T1, Presenilin-1. As to the kind of experiment: Inhibition of gamma-secretase in human SHSY5Y cells expressing human recombinant APP assessed as amyloid beta42 formation by ELISA. In a few lines: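 SH-SY5Y cells overexpressing human APP Swedish variant were incubated with compound for 48 h. Secreted Aβ42 and Aβ40 were measured by immunoassay (MSD electrochemiluminescence or AlphaLISA).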

Each structure is given as a SMILES string.

Regarding `CC(C)[C@H](O)C(=O)N[C@@H](C)C(=O)NC1C(=O)N(C)CCc2ccccc21` (stereo partly drawn) [(2S)-2-hydroxy-3-methyl-N-[(1S)-1-{[(1S)-3-methyl-2-oxo-2,3,4,5-tetrahydro-1H-3-benzazepin-1-yl]carbamoyl}ethyl]butanamide], the IC50 in assay [1] and in assay [2] was 40 nM throughout.
